# PMC3983348 (Journal of Medicinal Chemistry, 2014)
# Read-outs that look alike come from different tables or passages of the source.
# Assays:
# recombinant Top1 = target: T1, recombinant Top1 (Homo sapiens, UniProt P11387); assay: Top1-mediated DNA cleavage assay; assay type: biochemical; conditions: compound-induced DNA cleavage, score based on the activity of 1 μM camptothecin
# T1 sequence (P11387 1-765): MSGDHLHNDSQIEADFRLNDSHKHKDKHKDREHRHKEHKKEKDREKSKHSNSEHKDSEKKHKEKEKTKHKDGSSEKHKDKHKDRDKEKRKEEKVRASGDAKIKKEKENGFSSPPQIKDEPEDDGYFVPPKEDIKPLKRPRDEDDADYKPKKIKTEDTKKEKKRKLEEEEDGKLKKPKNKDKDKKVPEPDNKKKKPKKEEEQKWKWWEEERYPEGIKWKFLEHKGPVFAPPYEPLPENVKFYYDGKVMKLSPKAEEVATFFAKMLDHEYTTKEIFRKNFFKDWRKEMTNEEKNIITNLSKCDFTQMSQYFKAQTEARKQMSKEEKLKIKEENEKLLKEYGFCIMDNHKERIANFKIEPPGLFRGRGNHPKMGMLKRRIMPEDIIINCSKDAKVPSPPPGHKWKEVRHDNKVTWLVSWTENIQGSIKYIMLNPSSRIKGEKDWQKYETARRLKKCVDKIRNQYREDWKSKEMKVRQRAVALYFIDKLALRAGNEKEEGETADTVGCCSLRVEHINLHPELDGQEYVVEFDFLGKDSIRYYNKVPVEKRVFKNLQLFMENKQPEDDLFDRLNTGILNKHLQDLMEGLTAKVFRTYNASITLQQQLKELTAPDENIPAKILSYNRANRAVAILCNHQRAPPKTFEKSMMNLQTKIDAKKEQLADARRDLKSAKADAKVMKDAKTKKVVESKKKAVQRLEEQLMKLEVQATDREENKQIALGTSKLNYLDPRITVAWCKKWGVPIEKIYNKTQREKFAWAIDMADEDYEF
# recombinant TDP1 = recombinant TDP1 (Homo sapiens, UniProt Q9NUW8); assay: Gel-based assay measuring the inhibition of recombinant TDP1; assay type: biochemical
# How it was run: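 Gel assay: a 5′-[32P]-labeled single-stranded DNA oligonucleotide with a 3′-phosphotyrosine (N14Y) was incubated with 5 pM recombinant TDP1 and test compound for 15 min at room temperature. Samples were run on 16% denaturing PAGE and quantified by phosphorimager densitometry.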
# [1] = tested on: panel of 60 different human cancer cell lines; assay: NCI-60 five-dose assay, mean graph midpoint; assay type: cell-based; conditions: mean graph midpoint of growth inhibition, five-dose assay 10^–8 to 10^–4 M
# renal, SN12C = assay: NCI-60 five-dose assay, SN12C; assay type: cell-based; conditions: Homo sapiens, read-out: cytotoxicity GI50, renal, SN12C
# How it was run: (§1)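 Run in the National Cancer Institute's NCI-60 human cancer cell panel. Test compounds were first screened in a one-dose assay at 10–5 M, reading growth percent relative to vehicle-treated control.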
# melanoma, UACC-62 = assay: NCI-60 five-dose assay, UACC-62; assay type: cell-based; conditions: Homo sapiens, UACC-62, read-out: cytotoxicity GI50, melanoma, UACC-62
# How it was run: as §1
# [2] = read-out: TDP1 inhibition, score according to IC50
# recombinant TDP1, sequence (Q9NUW8 whole entry): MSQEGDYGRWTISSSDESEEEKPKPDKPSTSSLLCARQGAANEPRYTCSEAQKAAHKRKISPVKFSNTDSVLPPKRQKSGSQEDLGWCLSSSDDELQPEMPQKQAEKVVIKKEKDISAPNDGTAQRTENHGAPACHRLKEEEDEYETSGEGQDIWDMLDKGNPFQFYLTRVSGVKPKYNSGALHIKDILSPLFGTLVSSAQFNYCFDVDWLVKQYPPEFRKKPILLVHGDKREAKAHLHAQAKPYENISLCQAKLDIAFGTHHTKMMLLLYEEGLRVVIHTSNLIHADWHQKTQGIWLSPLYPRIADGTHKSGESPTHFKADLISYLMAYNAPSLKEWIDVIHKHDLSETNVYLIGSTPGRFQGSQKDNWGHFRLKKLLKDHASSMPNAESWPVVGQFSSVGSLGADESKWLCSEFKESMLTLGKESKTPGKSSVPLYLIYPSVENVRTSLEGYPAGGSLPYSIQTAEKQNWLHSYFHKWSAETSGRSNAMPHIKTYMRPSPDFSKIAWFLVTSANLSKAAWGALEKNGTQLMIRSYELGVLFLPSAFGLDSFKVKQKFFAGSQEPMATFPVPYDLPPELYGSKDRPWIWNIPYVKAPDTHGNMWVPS
Structure (SMILES),Top1 cleavage (recombinant Top1),IC50 (recombinant TDP1; [2]) [µM],MGM [1] [µM],further results
"COc1cc2c3c(n(CC(O)CO)c(=O)c2cc1OC)-c1cc2c(cc1C3=O)OCO2 (stereo not drawn) [Compound 52, (2′RS)-5,6-Dihydro-6-(2′,3′-dihydroxypropyl)-2,3-dimethoxy-8,9-methylenedioxy-5,11-dioxo-11H-indeno[1,2-c]isoquinoline]",++++,,0.065 ± 0.011,
"O=C1c2ccccc2-c2c1c1ccc([N+](=O)[O-])cc1c(=O)n2C[C@H](O)[C@@H](O)[C@H](O)CO [Compound 68, (2′S,3′R,4′R)-5,6-Dihydro-6-(2′,3′,4′,5′-tetrahydroxypentyl)-3-nitro-5,11-dioxo-11H-indeno[1,2-c]isoquinoline]",++++(+),37 to 111,0.372 ± 0.024,
"COc1cc2c3c(n(C[C@@H](O)[C@@H](O)[C@H](O)[C@H](O)CO)c(=O)c2cc1OC)-c1cc2c(cc1C3=O)OCO2 [Compound 61, (2′R,3′R,4′R,5′R)-5,6-Dihydro-6-(2′,3′,4′,5′,6′-pentahydroxyhexyl)-2,3-dimethoxy-8,9-methylenedioxy-5,11-dioxo-11H-indeno[1,2-c]isoquinoline]",++++,,,
"O=C1c2ccccc2-c2c1c1ccc([N+](=O)[O-])cc1c(=O)n2C[C@@H](O)[C@H](O)[C@H](O)CO [Compound 65, (2′R,3′S,4′R)-5,6-Dihydro-6-(2′,3′,4′,5′-tetrahydroxypentyl)-3-nitro-5,11-dioxo-11H-indeno[1,2-c]isoquinoline]",++++,37 to 111,1.58,"GI50 (renal, SN12C): 2.69 µM"
"COc1cc2c3c(n(C[C@H](O)CO)c(=O)c2cc1OC)-c1cc2c(cc1C3=O)OCO2 [Compound 53, (2′S)-5,6-Dihydro-6-(2′,3′-dihydroxypropyl)-2,3-dimethoxy-8,9-methylenedioxy-5,11-dioxo-11H-indeno[1,2-c]isoquinoline]",++++,,0.049 ± 0.003,
"O=C1c2ccccc2-c2c1c1ccc([N+](=O)[O-])cc1c(=O)n2C[C@H](O)[C@H](O)[C@H](O)CO [Compound 66, (2′S,3′S,4′R)-5,6-Dihydro-6-(2′,3′,4′,5′-tetrahydroxypentyl)-3-nitro-5,11-dioxo-11H-indeno[1,2-c]isoquinoline]",++++(+),,0.508 ± 0.041,
"COc1cc2c3c(n(C[C@H](O)[C@H](O)[C@H](O)CO)c(=O)c2cc1OC)-c1cc2c(cc1C3=O)OCO2 [Compound 56, (2′S,3′S,4′R)-5,6-Dihydro-6-(2′,3′,4′,5′-tetrahydroxypentyl)-2,3-dimethoxy-8,9-methylenedioxy-5,11-dioxo-11H-indeno[1,2-c]isoquinoline]",,37 to 111,1.43 ± 0.44,
"O=C1c2ccccc2-c2c1c1ccc([N+](=O)[O-])cc1c(=O)n2C[C@@H](O)[C@@H](O)[C@H](O)CO [Compound 67, (2′R,3′R,4′R)-5,6-Dihydro-6-(2′,3′,4′,5′-tetrahydroxypentyl)-3-nitro-5,11-dioxo-11H-indeno[1,2-c]isoquinoline]",++++,12 to 37,1.66,

# More lines, main results first:
Top1 cleavage (recombinant Top1),IC50 (recombinant TDP1; [2]) [µM],Structure (SMILES),MGM [1] [µM],further results
"++ (++, between 50% and 75% activity)",12 to 37,O=C1c2ccccc2-c2c1c1ccc([N+](=O)[O-])cc1c(=O)n2C[C@@H]1O[C@H](CO)[C@@H](O)[C@H](O)[C@H]1O [Compound 71],,IC50 (recombinant TDP1): ≥ 12 µM
"+++ (+++, between 75% and 95% activity)",,"O=C1c2ccccc2-c2c1c1ccc([N+](=O)[O-])cc1c(=O)n2C[C@@H](O)CO [Compound 64, (2′R)-5,6-Dihydro-6-(2′,3′-dihydroxypropyl)-3-nitro-5,11-dioxo-11H-indeno[1,2-c]isoquinoline]",0.332 ± 0.022,
"+++ (+++, between 75% and 95% activity)",,"COc1cc2c3c(n(C[C@@H](O)[C@H](O)[C@H](O)CO)c(=O)c2cc1OC)-c1cc2c(cc1C3=O)OCO2 [Compound 55, (2′R,3′S,4′R)-5,6-Dihydro-6-(2′,3′,4′,5′-tetrahydroxypentyl)-2,3-dimethoxy-8,9-methylenedioxy-5,11-dioxo-11H-indeno[1,2-c]isoquinoline]",5.62 ± 0.18,
"+++ (+++, between 75% and 95% activity)",,"O=C1c2ccccc2-c2c1c1ccc([N+](=O)[O-])cc1c(=O)n2CC(O)CO (stereo not drawn) [Compound 63, (2′RS)-5,6-Dihydro-6-(2′,3′-dihydroxypropyl)-3-nitro-5,11-dioxo-11H-indeno[1,2-c]isoquinoline]",0.389 ± 0.013,
++++,,"COc1cc2c3c(n(C[C@@H](O)[C@@H](O)[C@H](O)CO)c(=O)c2cc1OC)-c1cc2c(cc1C3=O)OCO2 [Compound 57, (2′R,3′R,4′R)-5,6-Dihydro-6-(2′,3′,4′,5′-tetrahydroxypentyl)-2,3-dimethoxy-8,9-methylenedioxy-5,11-dioxo-11H-indeno[1,2-c]isoquinoline]",2.94 ± 0.52,
++++,37 to 111,"O=C1c2ccccc2-c2c1c1ccc([N+](=O)[O-])cc1c(=O)n2C[C@@H](O)[C@@H](O)[C@H](O)[C@H](O)CO [Compound 70, (2′R,3′R,4′R,5′R)-5,6-Dihydro-6-(2′,3′,4′,5′,6′-pentahydroxyhexyl)-3-nitro-5,11-dioxo-11H-indeno[1,2-c]isoquinoline]",16.6,
"+++ (+++, between 75% and 95% activity)",,"COc1cc2c3c(n(C[C@H](O)[C@@H](O)[C@H](O)[C@H](O)CO)c(=O)c2cc1OC)-c1cc2c(cc1C3=O)OCO2 [Compound 60, (2′S,3′R,4′R,5′R)-5,6-Dihydro-6-(2′,3′,4′,5′,6′-pentahydroxyhexyl)-2,3-dimethoxy-8,9-methylenedioxy-5,11-dioxo-11H-indeno[1,2-c]isoquinolone]",,
"++ (++, between 50% and 75% activity)",37 to 111,COc1cc2c3c(n(C[C@@H]4O[C@H](CO)[C@@H](O)[C@H](O)[C@H]4O)c(=O)c2cc1OC)-c1cc2c(cc1C3=O)OCO2 [Compound 62],,IC50 (recombinant TDP1; read-out: TDP1 IC50): ≥ 12 µM
"++ (++, between 50% and 75% activity)",37 to 111,"COc1cc2c3c(n(C[C@H](O)[C@@H](O)[C@@H](O)[C@H](O)CO)c(=O)c2cc1OC)-c1cc2c(cc1C3=O)OCO2 [Compound 59, (2′S,3′R,4′S,5′R)-5,6-Dihydro-6-(2′,3′,4′,5′,6′-pentahydroxyhexyl)-2,3-dimethoxy-8,9-methylenedioxy-5,11-dioxo-11H-indeno[1,2-c]isoquinoline]",,
++++,,"COc1cc2c3c(n(C[C@@H](O)CO)c(=O)c2cc1OC)-c1cc2c(cc1C3=O)OCO2 [Compound 54, (2′R)-5,6-Dihydro-6-(2′,3′-dihydroxypropyl)-2,3-dimethoxy-8,9-methylenedioxy-5,11-dioxo-11H-indeno[1,2-c]isoquinoline]",0.166 ± 0.005,"GI50 (melanoma, UACC-62): 0.025 µM"
